Screening results deposited in PubChem by several laboratories.
SENP8 block-1: human SENP8 protease inhibitors, primary screen, biochemical, fluorescence, Nedd8 protein substrate, uHTS; inhibition, % at 20 µM; AID 602440, 2012; 360,000 compounds, 0.64% hits; recombinant SENP8; in the data active = inhibition mostly above about 40%, no sharp cut-off; inactive = mostly below about 27%
SENP7 block: SENP7 protease inhibitors, primary screen, biochemical, luminescence, uHTS. AID 434973, 2010. recombinant SENP7, Z-RLRGG-aminoluciferin luminescence, 40 min. inhibition, % at 5 µM. 330,000 compounds, 1.5% hits;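 active = inhibition above about 50% at the single test dose, limit read from the data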;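 also: plate controls were DMSO with enzyme for no effect and no enzyme buffer wells for full effect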
Target sequence (Q9BQF6 706-1050 limits assumed): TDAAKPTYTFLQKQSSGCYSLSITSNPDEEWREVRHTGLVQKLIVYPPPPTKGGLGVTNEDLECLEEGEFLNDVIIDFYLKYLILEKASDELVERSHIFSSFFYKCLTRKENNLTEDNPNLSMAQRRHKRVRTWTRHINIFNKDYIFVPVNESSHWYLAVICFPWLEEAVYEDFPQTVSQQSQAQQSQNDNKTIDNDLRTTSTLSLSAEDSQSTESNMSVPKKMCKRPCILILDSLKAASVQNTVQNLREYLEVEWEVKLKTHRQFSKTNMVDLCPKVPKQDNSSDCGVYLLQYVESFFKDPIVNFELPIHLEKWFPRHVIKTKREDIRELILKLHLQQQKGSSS
SENP8 block-2: SENP8 protease inhibitors, primary screen, biochemical, luminescence | Sentrin-specific protease 8 (Homo sapiens), Q96LD8 | inhibition, % at 10 µM | 330,000 compounds, 1.2% hits | purified SENP8, Z-RLRGG-aminoluciferin cleavage; in the data active = inhibition above about 50%
SENP6 inh: SENP6 protease inhibitors, primary screen, biochemical, luminescence, uHTS; Sentrin-specific protease 6 (Homo sapiens), Q9GZR1; Recombinant SENP6 catalytic domain, aminoluciferin luminescence; inhibition, % at 10 µM; 330,000 compounds, 1.8% hits; AID 2599, 2010;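 active = inhibition above about 50% at the single tested dose, limit read from the data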;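 also: plate controls were DMSO wells with enzyme for no effect and DMSO wells lacking enzyme for full effect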
Platelet DG rel: inhibitors of platelet dense granule secretion, primary screen, cell-based, MLPCN, human platelets; inhibition, %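 (compounds screened at 7.5 µM in platelet-rich plasma)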; human platelet-rich plasma, SFLLRN dense granule ATP release, luminescence; 300,000 compounds, 0.22% hits; AID 1663, 2009;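 active = mean replicate score, as percent of positive control, at or above 50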
SENP1 inh: human SENP1 catalytic domain inhibitors, primary screen, biochemical, FRET, uHTS. Sentrin-specific protease 1 (Homo sapiens), Q9P0U3. recombinant SENP1 catalytic domain, CyPet-SUMO1-YPet FRET cleavage. inhibition, % at 10 µM. 360,000 compounds, 0.21% hits;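 active = inhibition at least 30% at 10 µM, raw YFP signal under a set limit, fluorescence ratio 0.5 to 1.5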;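 also: 0% = enzyme with DMSO and 100% = no enzyme wells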
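material = recombinant human SENP1 catalytic domain, His6-tagged | quantity = 20 pM enzyme | reagent = 25 nM SUMO1 FRET substrate | compound dosing = 10 µM single point, 0.5% DMSO | timing = 50 min enzyme reaction, room temperature, light-protected | detection = FRET, CFP and YFP emission | control set = no-enzyme low, enzyme-DMSO high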
SENP8 confirm: SENP8 protease inhibitors, retest, confirmation, biochemical, luminescence, single concentration; shares compounds with SENP7 block; Recombinant SENP8, Z-RLRGG-aminoluciferin luminescence, 60 min; inhibition, % at 12.5 µM; 6,200 compounds, 40% hits; AID 488912, 2010;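 active = mean inhibition across replicates above about 50%, limit read from the data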
SENP6 conf: SENP6 protease inhibitors, confirmation, biochemical, luminescence, single concentration | 6,200 compounds, 58% hits | inhibition, % at 12.5 µM | shares compounds with SENP7 block | recombinant SENP6, Z-RLRGG-aminoluciferin luminescence
SENP7 conf: SENP7 protease inhibitors, retest, confirmation, biochemical, luminescence, single concentration; shares compounds with SENP7 block; recombinant SENP7, Z-RLRGG-aminoluciferin luminescence, 40 min; AID 488917, 2010; inhibition, % at 12.5 µM; 6,200 compounds, 69% hits
Casp3 SENP sel: caspase-3 protease inhibitors, confirmation, selectivity assay for SENP inhibitor project, biochemical, single concentration; shares compounds with SENP7 block; purified caspase-3, Z-DEVD-aminoluciferin luminescence, 60 min; inhibition, % at 12.5 µM; 6,200 compounds, 60% hits; AID 488918, 2010;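 active = mean inhibition above about 50%, limit read from the data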;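 also: plate controls were enzyme with DMSO for no effect and wells without caspase-3 for full effect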
Target sequence (P42574 28-227 limits assumed): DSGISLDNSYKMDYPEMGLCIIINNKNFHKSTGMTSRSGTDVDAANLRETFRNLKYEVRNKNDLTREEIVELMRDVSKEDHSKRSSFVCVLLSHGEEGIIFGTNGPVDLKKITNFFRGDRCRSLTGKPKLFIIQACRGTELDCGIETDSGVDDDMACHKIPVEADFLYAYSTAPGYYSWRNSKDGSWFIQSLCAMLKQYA
Luc interf: interferes with luciferase luminescence in SENP counter-screen. Pre-incubated SENP8/Z-RLRGG-aminoluciferin, luciferase luminescence interference. AID 488919. 6,200 compounds, 39% hits. inhibition, % at 12.5 µM. shares compounds with SENP7 block;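 active = mean inhibition above about 50% when retested at one dose, limit read from the data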;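 also: plate controls were DMSO wells with completed reaction for no effect and substrate without enzyme for full effect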
* marks the source's active call; other numbers are inactive results; i = inactive; · = not tested or not shown. This is a sample that favours compounds with a hit; in the whole collection about 2.6% have one here.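 The calls were made as follows, unless noted: active = mean inhibition above about 50% in the one-dose retest (limit read from the data); inactive = the rest.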

SMILES | SENP8 block-1 | SENP7 block | SENP8 block-2 | SENP6 inh | Platelet DG rel | SENP1 inh | SENP8 confirm | SENP6 conf | SENP7 conf | Casp3 SENP sel | Luc interf
CCc1cc(C(=O)NNC(=S)Nc2ccccc2C)cs1 | 13 | 28 | 36 | 60* | -5 | 0 | 33 | 30 | 19 | 14 | 38
Nn1c(SCC(=O)NNC(=O)c2ccccc2)nnc1-c1ccccc1F | 4 | -3 | -1 | -1 | -4 | 0 | · | · | · | · | ·
O=C1/C(=C/c2ccco2)CCc2ccccc21 | -50 | -1 | 75* | 87* | 10 | -35 | 97* | 99* | 102* | 96* | 94*
O=C(Nc1ccccn1)c1ccc2ccccc2n1 | 10 | 89* | 80* | 90* | 6 | -1 | -4 | 85* | 97* | 86* | 85*
O=[N+]([O-])c1ccc(C=CC=Cc2ccccc2)cc1 | -196 | · | · | · | · | -34 | · | · | · | · | ·
CC(C)(C)c1cc(C(=O)NCCN2CCCC2)cc(C(C)(C)C)c1 | 13 | 12 | -5 | 11 | -1 | -1 | · | · | · | · | ·
Cc1ccnc(NC(=O)c2cccc(S(=O)(=O)N3CCCc4ccccc43)c2)c1 | 5 | -3 | -2 | 1 | -7 | 1 | · | · | · | · | ·
COc1cccc(C2C(=O)c3ccccc3C2=O)c1 | 8 | 2 | -3 | -9 | -2 | -1 | · | · | · | · | ·
COc1ccc2c(C#N)c3ccccn3c2c1 | -391 | 21 | 10 | 50* | -7 | -24 | 26 | 52* | -1 | 4 | -1
Cc1ccccc1-n1c(SCC(=O)NC2CC2)nc2ccccc2c1=O | 6 | · | · | · | · | 0 | · | · | · | · | ·
Oc1c(Br)cc(/C=N/Nc2nncc3ccccc23)cc1Br | · | 17 | 69* | 72* | 20 | · | 8 | 11 | -1 | 7 | 0
CCOc1cc(/C=C2\C(=O)N(c3nc(-c4ccc(Br)cc4)cs3)N=C2c2ccccc2)ccc1O | 27 | -2 | 5 | 51* | 8 | 2 | 10 | 7 | -3 | -2 | -1
CCc1noc(C)c1C(=O)Nc1nc2ccc(F)cc2s1 | -34 | 66* | 64* | 81* | 4 | -7 | 76* | 76* | 94* | 75* | 71*
NC(=O)N=Nc1c(O)[nH]c2ccc([N+](=O)[O-])cc12 | 20 | 5 | 0 | -12 | 23 | 1 | · | · | · | · | ·
Cc1cc(=O)n2nc(N3CCCC(C(=O)NCCCN4C(C)CCCC4C)C3)sc2n1 (stereo not given) | 12 | · | · | · | · | 1 | · | · | · | · | ·
c1ccc2c(-c3[nH]ncc3CNCCCn3ncc4ccccc43)cccc2c1 | -13 | -4 | 6 | -7 | -14 | -13 | · | · | · | · | ·
O=C(c1cc(-c2ccc3c(c2)OCO3)on1)N1CCN(c2ccccc2)CC1 | 2 | 0 | 7 | -1 | 8 | 1 | · | · | · | · | ·
O=C1/C(=N\S(=O)(=O)c2cccs2)C([n+]2ccc(CCCc3ccccc3)cc2)=C([O-])c2ccccc21 | 32 | 21 | 39 | 60* | 13 | 3 | -10 | 28 | 5 | -1 | -11
COc1cccc(-c2cc(C(=O)N3CCN(c4ccc(F)cc4)CC3)no2)c1 | 15 | -7 | -2 | -17 | 7 | -1 | · | · | · | · | ·
CN(CCO)c1nc(N)c2c(N)nc3c(c2c1C#N)CC(=O)N3C1CCCC1 | · | 96* | 96* | 91* | -53 | · | 11 | 10 | -7 | -2 | -1
Cc1c(Cl)ccc2sc(NC(=O)c3ccco3)nc12 | -212 | 86* | 78* | 67* | 1 | 2 | 35 | 86* | 72* | 54* | 20
CCN1CCN(C(=O)c2cc3cc(F)ccc3[nH]2)CC1 | -34 | 2 | -1 | 3 | -3 | 0 | · | · | · | · | ·
Cc1cc(C(F)(F)F)c(C#N)c(SCC(=O)Nc2nc3ccccc3s2)n1 | 19 | 91* | 89* | 80* | 6 | 57 | 20 | 16 | 12 | 20 | 2
CC(=O)N(/N=C1\Sc2ccccc2C1=O)c1cccc(C)c1 | -13 | 93* | 94* | 92* | 7 | -13 | -6 | 84* | 58* | 11 | 16
Cn1c(=NC(=O)c2ccc(S(=O)(=O)N3CCCc4ccccc43)cc2)sc2cc(S(C)(=O)=O)ccc21 | -86 | 5 | 9 | 7 | -11 | 4 | · | · | · | · | ·
SMILES | SENP8 block-1 | SENP7 block | SENP8 block-2 | SENP6 inh | Platelet DG rel | SENP1 inh | SENP8 confirm | SENP6 conf | SENP7 conf | Casp3 SENP sel | Luc interf
COc1ccc(C(=O)c2coc3ccc(O)cc23)cc1 | 18 | 87* | 80* | 85* | 5 | 1 | 80* | 80* | 98* | 78* | 61*
c1ccc(-c2cn3nc4c(nc3n2)CCCC4)cc1 | -436 | 26 | 46 | 50* | 39 | -15 | 86* | 94* | 96* | 94* | 36
Cc1[nH][nH]c(=O)c1N=Nc1ccc(Br)c(Cl)c1 | 28 | 71* | 86* | 94* | -23 | 5 | 40 | 49 | 44 | 46 | -4
Nc1c(-c2ccccc2)cnn1-c1ccccc1 | 11 | 83* | 70* | 79* | 14 | 1 | 75* | 72* | 94* | 88* | 78*
CCOc1ccc(NC(=O)c2ccccn2)cc1 | 6 | 92* | 81* | 91* | 31 | 9 | 92* | 92* | 100* | 96* | 89*
CC(C)c1ccc(/C=N/Nc2ccc(C(=O)O)cc2)cc1 | -101 | 101* | 97* | 98* | -6 | -4 | 99* | 100* | 103* | 97* | 99*
